Laboratory results taken from ChEMBL document CHEMBL4138082 (Eur J Med Chem, 2017).

Experiments:
PC-3 = assay: Antiproliferative activity against human PC3 cells after 72 hrs by MTT assay; type: functional, cell-based; settings: PC-3, 72 h
Summary of the method: (§1)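 MTT assay. Cells were seeded and grown 24 h at 37 °C in 5% CO2, then exposed to compound or left untreated for 72 h. MTT (5 mg/mL stock) was added for 4 h and the formazan dissolved in DMSO. OD was read at 570 nm. IC50 is the concentration giving 50% growth inhibition, reported as mean ± SD of three independent experiments. Vehicle reference was 0.1% DMSO.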

L02 = assay: Cytotoxicity against human L02 cells assessed as reduction in cell viability after 72 hrs by MTT assay; type: cell-based; settings: L02, 72 h; summary of the method: as §1
[1] = Selectivity index, ratio of IC50 for human L02 cells to IC50 for human HepG2 cells; type: toxicity; settings: L02 cells and HepG2 cells, read-out: Ratio IC50
Summary of the method: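 MTT assay: cells grown 24 h at 37 °C, 5% CO2, then exposed 72 h; MTT (5 mg/mL) added for 4 h, formazan dissolved in DMSO, OD read at 570 nm. Vehicle 0.1% DMSO. Three independent experiments.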

HT-29 = assay: Antiproliferative activity against human HT-29 cells after 72 hrs by MTT assay; type: functional, cell-based; settings: HT-29, 72 h; summary of the method: as §1
HepG2 = assay: Antiproliferative activity against human HepG2 cells after 72 hrs by MTT assay; type: functional, cell-based; settings: HepG2, 72 h; summary of the method: as §1
[2] = Drug metabolism in human L02 cells assessed as NO release by measuring nitrite formation at 100 uM after 1 hr by Griess assay; type: ADME, cell-based; settings: l02, 1 h
Summary of the method: (§2)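 HepG-2 or L-02 cells were exposed to 100 µM of each compound for 60 min and then harvested. Lysates were mixed with Griess reagent for 10 min at 37 °C and absorbance was read at 550 nm. NO release is expressed as nitrite, reported as mean ± SD of three independent experiments.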

[3] = Drug metabolism in human HepG2 cells assessed as NO release by measuring nitrite formation at 100 uM after 1 hr by Griess assay; type: ADME, cell-based; settings: hepg2, 1 h; summary of the method: as §2

SMILES: C[C@H]1CCC/C=C/[C@@H]2C[C@H](O)C[C@H]2[C@H](OC(=O)c2ccccc2C(=O)OCCCOc2no[n+]([O-])c2S(=O)(=O)c2ccccc2)/C=C/C(=O)O1
- IC50 (PC-3): 150 nM
- IC50 (L02): 5900 nM
- selectivity ratio [1]: 10
- IC50 (HT-29): 860 nM
- IC50 (HepG2): 620 nM

SMILES: C[C@H]1CCC/C=C/[C@@H]2C[C@H](O)C[C@H]2[C@H](OC(=O)CCC(=O)OCCOc2no[n+]([O-])c2S(=O)(=O)c2ccccc2)/C=C/C(=O)O1
- IC50 (PC-3): 120 nM
- IC50 (L02): 5000 nM
- selectivity ratio [1]: 10
- IC50 (HT-29): 230 nM
- IC50 (HepG2): 510 nM

SMILES: O=C(O)CCC(=O)OCCCOc1no[n+]([O-])c1S(=O)(=O)c1ccccc1
- IC50 (PC-3): > 10000 nM
- IC50 (L02): 29000 nM
- selectivity ratio [1]: 5
- IC50 (HT-29): > 10000 nM
- IC50 (HepG2): 6400 nM

SMILES: C[C@H]1CCC/C=C/[C@@H]2C[C@H](OC(=O)c3ccccc3C(=O)OCCCOc3no[n+]([O-])c3S(=O)(=O)c3ccccc3)C[C@H]2[C@H](O)/C=C/C(=O)O1
- IC50 (PC-3): 95 nM
- IC50 (L02): 5400 nM
- selectivity ratio [1]: 9
- IC50 (HT-29): 300 nM
- IC50 (HepG2): 620 nM

SMILES: O=C(O)CCCC(=O)OCCCOc1no[n+]([O-])c1S(=O)(=O)c1ccccc1
- IC50 (PC-3): 3300 nM
- IC50 (L02): 35000 nM
- IC50 (HT-29): > 10000 nM
- IC50 (HepG2): > 10000 nM

SMILES: O=C(O)CCC(=O)OCCOc1no[n+]([O-])c1S(=O)(=O)c1ccccc1
- IC50 (PC-3): 3800 nM
- IC50 (L02): 36000 nM
- IC50 (HT-29): > 10000 nM
- IC50 (HepG2): > 10000 nM

SMILES: O=c1[nH]cc(F)c(=O)[nH]1 [FLUOROURACIL]
- IC50 (HT-29): 4900 nM

SMILES: C[C@H]1CCC/C=C/[C@@H]2C[C@H](O)C[C@H]2[C@H](OC(=O)c2ccccc2C(=O)OCCOc2no[n+]([O-])c2S(=O)(=O)c2ccccc2)/C=C/C(=O)O1
- IC50 (PC-3): 110 nM
- IC50 (L02): 5700 nM
- selectivity ratio [1]: 7
- IC50 (HT-29): 400 nM
- IC50 (HepG2): 820 nM

SMILES: C[C@H]1CCC/C=C/[C@@H]2C[C@H](OC(=O)c3ccccc3C(=O)OCCOc3no[n+]([O-])c3S(=O)(=O)c3ccccc3)C[C@H]2[C@H](O)/C=C/C(=O)O1
- IC50 (PC-3): 64 nM
- IC50 (L02): 5900 nM
- selectivity ratio [1]: 11
- IC50 (HT-29): 280 nM
- IC50 (HepG2): 540 nM

SMILES: C[C@H]1CCC/C=C/[C@@H]2C[C@H](OC(=O)CCCC(=O)OCCOc3no[n+]([O-])c3S(=O)(=O)c3ccccc3)C[C@H]2[C@H](O)/C=C/C(=O)O1
- IC50 (PC-3): 59 nM
- IC50 (L02): 5100 nM
- selectivity ratio [1]: 6
- Drug metabolism [2]: 14.6 µM
- IC50 (HT-29): 180 nM
- IC50 (HepG2): 820 nM
- Drug metabolism [3]: 65.2 µM

SMILES: C[C@H]1CCC/C=C/[C@@H]2C[C@H](OC(=O)c3ccccc3C(=O)OCCCOc3no[n+]([O-])c3S(=O)(=O)c3ccccc3)C[C@H]2[C@H](OC(=O)c2ccccc2C(=O)OCCCOc2no[n+]([O-])c2S(=O)(=O)c2ccccc2)/C=C/C(=O)O1
- IC50 (PC-3): 1300 nM
- IC50 (L02): 9800 nM
- selectivity ratio [1]: 2
- IC50 (HT-29): 4400 nM
- IC50 (HepG2): 4000 nM

SMILES: C[C@H]1CCC/C=C/[C@@H]2C[C@H](OC(=O)CCC(=O)O)C[C@H]2[C@H](O)/C=C/C(=O)O1
- IC50 (PC-3): 1600 nM
- IC50 (L02): 9500 nM
- selectivity ratio [1]: 6
- IC50 (HT-29): 6300 nM
- IC50 (HepG2): 1600 nM

SMILES: C[C@H]1CCC/C=C/[C@@H]2C[C@H](O)C[C@H]2[C@H](OC(=O)CCCC(=O)OCCCOc2no[n+]([O-])c2S(=O)(=O)c2ccccc2)/C=C/C(=O)O1
- IC50 (PC-3): 95 nM
- IC50 (L02): 6700 nM
- selectivity ratio [1]: 4
- IC50 (HT-29): 5700 nM
- IC50 (HepG2): 1800 nM

SMILES: O=C(O)CCCC(=O)OCCOc1no[n+]([O-])c1S(=O)(=O)c1ccccc1
- IC50 (PC-3): 5100 nM
- IC50 (L02): 32000 nM
- selectivity ratio [1]: 8
- IC50 (HT-29): > 10000 nM
- IC50 (HepG2): 4000 nM

SMILES: C[C@H]1CCC/C=C/[C@@H]2C[C@H](OC(=O)CCC(=O)OCCCOc3no[n+]([O-])c3S(=O)(=O)c3ccccc3)C[C@H]2[C@H](OC(=O)CCC(=O)OCCCOc2no[n+]([O-])c2S(=O)(=O)c2ccccc2)/C=C/C(=O)O1
- IC50 (PC-3): 120 nM
- IC50 (L02): 7200 nM
- selectivity ratio [1]: 9
- IC50 (HT-29): 1200 nM
- IC50 (HepG2): 840 nM

SMILES: C[C@H]1CCC/C=C/[C@@H]2C[C@H](OC(=O)CCC(=O)OCCOc3no[n+]([O-])c3S(=O)(=O)c3ccccc3)C[C@H]2[C@H](OC(=O)CCC(=O)OCCOc2no[n+]([O-])c2S(=O)(=O)c2ccccc2)/C=C/C(=O)O1
- IC50 (PC-3): 56 nM
- IC50 (L02): 5900 nM
- selectivity ratio [1]: 12
- Drug metabolism [2]: 19.5 µM
- IC50 (HT-29): 220 nM
- IC50 (HepG2): 510 nM
- Drug metabolism [3]: 98.4 µM

SMILES: C[C@H]1CCC/C=C/[C@@H]2C[C@H](O)C[C@H]2[C@H](OC(=O)CCC(=O)OCCCOc2no[n+]([O-])c2S(=O)(=O)c2ccccc2)/C=C/C(=O)O1
- IC50 (PC-3): 250 nM
- IC50 (L02): 6900 nM
- selectivity ratio [1]: 9
- IC50 (HT-29): 790 nM
- IC50 (HepG2): 730 nM

SMILES: C[C@H]1CCC/C=C/[C@@H]2C[C@H](OC(=O)c3ccccc3C(=O)OCCOc3no[n+]([O-])c3S(=O)(=O)c3ccccc3)C[C@H]2[C@H](OC(=O)c2ccccc2C(=O)OCCOc2no[n+]([O-])c2S(=O)(=O)c2ccccc2)/C=C/C(=O)O1
- IC50 (PC-3): 130 nM
- IC50 (L02): 6200 nM
- selectivity ratio [1]: 11
- Drug metabolism [2]: 20.6 µM
- IC50 (HT-29): 230 nM
- IC50 (HepG2): 550 nM
- Drug metabolism [3]: 89.3 µM

SMILES: C[C@H]1CCC/C=C/[C@@H]2C[C@H](OC(=O)CCCC(=O)OCCCOc3no[n+]([O-])c3S(=O)(=O)c3ccccc3)C[C@H]2[C@H](OC(=O)CCCC(=O)OCCCOc2no[n+]([O-])c2S(=O)(=O)c2ccccc2)/C=C/C(=O)O1
- IC50 (PC-3): 83 nM
- IC50 (L02): 5100 nM
- selectivity ratio [1]: 13
- Drug metabolism [2]: 23.4 µM
- IC50 (HT-29): 620 nM
- IC50 (HepG2): 380 nM
- Drug metabolism [3]: 92.3 µM

SMILES: C[C@H]1CCC/C=C/[C@@H]2C[C@H](OC(=O)CCCC(=O)OCCCOc3no[n+]([O-])c3S(=O)(=O)c3ccccc3)C[C@H]2[C@H](O)/C=C/C(=O)O1
- IC50 (PC-3): 160 nM
- IC50 (L02): 6700 nM
- selectivity ratio [1]: 9
- IC50 (HT-29): 1600 nM
- IC50 (HepG2): 750 nM

SMILES: O=C(O)c1ccccc1C(=O)OCCCOc1no[n+]([O-])c1S(=O)(=O)c1ccccc1
- IC50 (PC-3): 4900 nM
- IC50 (L02): 40000 nM
- IC50 (HT-29): > 10000 nM
- IC50 (HepG2): > 10000 nM

SMILES: O=C(O)c1ccccc1C(=O)OCCOc1no[n+]([O-])c1S(=O)(=O)c1ccccc1
- IC50 (PC-3): 9900 nM
- IC50 (L02): 37000 nM
- IC50 (HT-29): > 10000 nM
- IC50 (HepG2): > 10000 nM

SMILES: C[C@H]1CCC/C=C/[C@@H]2C[C@H](O)C[C@H]2[C@H](O)/C=C/C(=O)O1 [BREFELDIN A]
- IC50 (PC-3): 68 nM
- IC50 (L02): < 0.4 nM
- IC50 (HT-29): 160 nM
- IC50 (HepG2): 350 nM

SMILES: C[C@H]1CCC/C=C/[C@@H]2C[C@H](OC(=O)CCC(=O)OCCOc3no[n+]([O-])c3S(=O)(=O)c3ccccc3)C[C@H]2[C@H](O)/C=C/C(=O)O1
- IC50 (PC-3): 140 nM
- IC50 (L02): 5200 nM
- selectivity ratio [1]: 6
- IC50 (HT-29): 460 nM
- IC50 (HepG2): 910 nM

SMILES: C[C@H]1CCC/C=C/[C@@H]2C[C@H](O)C[C@H]2[C@H](OC(=O)CCCC(=O)OCCOc2no[n+]([O-])c2S(=O)(=O)c2ccccc2)/C=C/C(=O)O1
- IC50 (PC-3): 46 nM
- IC50 (L02): 5100 nM
- selectivity ratio [1]: 12
- Drug metabolism [2]: 13.9 µM
- IC50 (HT-29): 280 nM
- IC50 (HepG2): 410 nM
- Drug metabolism [3]: 68.5 µM

SMILES: C[C@H]1CCC/C=C/[C@@H]2C[C@H](OC(=O)CCC(=O)OCCCOc3no[n+]([O-])c3S(=O)(=O)c3ccccc3)C[C@H]2[C@H](O)/C=C/C(=O)O1
- IC50 (PC-3): 730 nM
- IC50 (L02): 7800 nM
- selectivity ratio [1]: 6
- IC50 (HT-29): 910 nM
- IC50 (HepG2): 1300 nM
